Assay results published in ChEMBL document CHEMBL1147256, “Antibacterial xanthones from the leaves of Garcinia nigrolineata” (2003).
Converted amounts (≈) assume the structure as drawn. The source made the active and inactive calls. The calls are words filed in the database; no cut-off is given here.

System: Staphylococcus aureus
Experiment: Antibacterial activity against methicillin-resistant Staphylococcus aureus at 16 ug/mL after 18 hrs by agar microdilution method
Type: functional, organism-based

Structure (SMILES) | Activity
CC(C)=CCc1c(O)c(CC=C(C)C)c2oc3c(O)cccc3c(=O)c2c1O | Active

System: Staphylococcus aureus
Experiment: Antibacterial activity against methicillin-resistant Staphylococcus aureus after 18 hrs by agar microdilution method
Type: functional
Outline: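 MRSA clinical isolate from Songklanakarin Hospital. Compounds were dissolved in DMSO, serially 2-fold diluted and mixed 1:100 into melted Mueller-Hinton agar, giving final concentrations of 128 to 0.03 μg/mL. Inoculum was spotted onto the agar and incubated at 35 °C for 18 h. MIC was the lowest concentration with no visible growth. Vancomycin was the positive control; DMSO-agar was the growth control.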

Structure (SMILES) | Activity | MIC [µg/mL]
CCOC(C)(C)CCc1c(O)cc2oc3c(O)ccc(CCC(C)(C)O)c3c(=O)c2c1O | inactive | 
CC(C)=CCC/C(C)=C/CCC1(C)C=Cc2c(cc(O)c3c(=O)c4cccc(O)c4oc23)O1 (configuration not stated) | inactive | 
CC(C)=CCc1c(O)cc2oc3c(O)ccc(CCC(C)(C)O)c3c(=O)c2c1O [NIGROLINEAXANTHONE N] |  | 4 (≈ 10 µM)
CC(C)=CCc1ccc(O)c2oc3cc4c(c(O)c3c(=O)c12)CCC(C)(C)O4 | inactive | 
CC(C)(O)CCc1ccc(O)c2oc3cc4c(c(O)c3c(=O)c12)C=CC(C)(C)O4 | inactive | 
COC(C)(C)CCc1ccc(O)c2oc3cc(O)c(CC=C(C)C)c(O)c3c(=O)c12 | inactive | 
CC(C)=CCc1c2c(c3oc4c(O)cccc4c(=O)c3c1O)CCC(C)(C)O2 | inactive | 
CC(C)=CCc1ccc(O)c2oc3cc4c(c(O)c3c(=O)c12)C=CC(C)(C)O4 | inactive | 
CC(C)(O)CCc1c2c(c(O)c3c(=O)c4cccc(O)c4oc13)CCC(C)(C)O2 | inactive | 
CC(C)(O)CCc1ccc(O)c2oc3cc4c(c(O)c3c(=O)c12)CCC(C)(C)O4 | inactive | 

System: Staphylococcus aureus
Experiment: Antibacterial activity against methicillin-resistant Staphylococcus aureus at 32 ug/mL after 18 hrs by agar microdilution method
Type: functional, organism-based

Structure (SMILES) | Activity
CC(C)=CCc1c2c(c3oc4c(O)cccc4c(=O)c3c1O)C=CC(C)(C)O2 | Active
